Data published in PMC7089137 (Pharmaceutical Chemistry Journal, 2019).
≈ marks a conversion by molar mass, not a printed value.

Experiments:
[1] = tested on: human cervix carcinoma HeLa cells; test: Cytostatic assay, inhibition of HeLa cell proliferation; format: cell-based; conditions: 72 h, read-out: IC50 HeLa
Summary of the method: (§1)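 Each well is seeded with (5–7.5) × 10^4 tumor cells and exposed to test compound at 100, 20, 4, 0.8, 0.16 and 0.032 μg/mL (5-fold dilutions). Cells grow at 37°C in humidified CO2: 48 h for murine L1210, 72 h for human CEM and HeLa. They are then counted with a Coulter counter. IC50 is the concentration halving proliferation, reported as mean ± SD of at least two to three independent experiments. Cisplatin is the reference.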

Reo virus-1 = test: Inhibition of virus-induced cytopathicity, reovirus-1 in Vero; format: cell-based; conditions: Vero cell cultures
Punta Toro virus = test: Inhibition of virus-induced cytopathicity, Punta Toro virus in Vero; format: cell-based; conditions: Vero cell cultures
Sindbis virus = test: Inhibition of virus-induced cytopathicity, Sindbis virus in Vero; format: cell-based; conditions: Vero cell cultures
Para influenza-3 virus = test: Inhibition of virus-induced cytopathicity, parainfluenza-3 virus in Vero; format: cell-based
[2] = tested on: L1210, CEM and HeLa cells; test: Cytostatic activity over the three tumor cell lines; format: cell-based
Summary of the method: as §1

Vaccina virus = test: microbe, parasite or virus in culture; format: cell-based, vaccinia virus Lederle strain; conditions: Orthopoxvirus vaccinia, HEL, read-out: EC50 Vaccina virus

## N#Cc1ccc(NC(=S)NN=Cc2ccc(N(CCCl)CCCl)cc2)cc1 [Ig, 2-{4-[Bis(2-chloroethyl)amino]benzylidene}-N-(4-cyanophenyl)hydrazinecarbo thioamide]
[1]
  IC50: 0.3 µg/mL (≈ 0.714 µM)
Reo virus-1
  inhibitory activity against reovirus-1 (in words): no inhibitory activity
Punta Toro virus
  inhibitory activity against Punta Toro virus (in words): no inhibitory activity
Sindbis virus
  inhibitory activity against Sindbis virus (in words): no inhibitory activity
Para influenza-3 virus
  inhibitory activity against parainfluenza virus-3 (in words): no inhibitory activity
[2]; read-out: IC50 cytostatic activity
  IC50: 0.3 to 2.5 µg/mL (≈ 0.714 to 5.95 µM)

## N#Cc1ccc(NC(=S)NN=Cc2ccccc2)cc1 [Ia, 2-Benzylidene-N-(4-cyanophenyl)hydrazinecarbothioamide]
[2]; tumor cell lines L1210, CEM, HeLa
  cytostatic activity (in words): did not show cytostatic activity

## N#Cc1ccc(NC(=S)NN)cc1 [I, N-(4-cyanophenyl)hydrazinecarbothioamide]
Vaccina virus
  EC50: 45 to 50 µg/mL (≈ 234 to 260 µM)

## CSc1ccc(NC(=S)NN)cc1 [II, N-(4-methylsulfanylphenyl)hydrazinecarbothioamide]
Vaccina virus
  EC50: 45 to 50 µg/mL (≈ 211 to 234 µM)
